The source made the active and inactive calls. The rule behind the calls is not given here.
Experiments:
Rattus norvegicus [1] = experiment: In vivo antinociceptive activity was determined using in rat abdominal irritant test (RAIT) assay; assay type: functional; details: Abdomen
Mus musculus [2] = experiment: In vivo antinociceptive activity was determined by mouse abdominal irritant test (MAIT) in male pathogen free albino CD-1 mice; assay type: functional, Abdomen; parameters: concentration or dose not given beside the values
Outline: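 Mice were dosed orally by gavage at several doses, with vehicle controls. Acetylcholine bromide was given at 5.5 mg/kg ip at set intervals later, and writhing was observed. Percent antinociception was calculated per dose from responders per group. ED50 and 95% confidence limits came from Litchfield-Wilcoxon probit analysis with a chi-square linearity test.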

Rattus norvegicus [3] = species on record: Rattus norvegicus; experiment: QT interval was determined during cardiovascular test in normotensive male albino Long-Evans rat;delta QT; assay type: functional, Heart
Rattus norvegicus [4] = species on record: Rattus norvegicus; experiment: QT interval was determined during cardiovascular test in normotensive male albino Long-Evans rat; delta QT; assay type: functional, Heart
Rattus norvegicus [5] = experiment: In vivo antinociceptive activity was determined using in Rat abdominal irritant test(RAIT) assay; IA=inactive; assay type: functional, organism-based; details: Abdomen
Rattus norvegicus [6] = species on record: Rattus norvegicus; experiment: QT interval was determined during cardiovascular test in normotensive male albino Long-Evans rat; assay type: functional, Heart; parameters: concentration or dose not given beside the values
Mus musculus [7] = experiment: In vivo antinociceptive activity was determined by Mouse abdominal irritant test (MAIT)in male pathogen free albino CD-1 mice at 30 mg/kg; assay type: functional; details: Abdomen
Outline: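 Compound or vehicle was given to mice by oral gavage at 30 mg/kg. After set intervals, acetylcholine bromide was injected at 5.5 mg/kg ip. Percent inhibition was the percentage of responders per group.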

[8] = target: Adrenergic receptor alpha-2 (Rattus norvegicus) (UniProt P22086+P19328+P22909); experiment: compounds were tested for agonistic activity in Alpha2 Adrenoceptor in Rat abdominal irritant test (RAIT); assay type: functional; details: Abdomen
[9] = target: T1, Alpha-2C adrenergic receptor (Rattus norvegicus, UniProt P22086); experiment: In vitro binding affinity against alpha-2C adrenergic receptor of male Wistar rat
T1 sequence (P22086 whole entry): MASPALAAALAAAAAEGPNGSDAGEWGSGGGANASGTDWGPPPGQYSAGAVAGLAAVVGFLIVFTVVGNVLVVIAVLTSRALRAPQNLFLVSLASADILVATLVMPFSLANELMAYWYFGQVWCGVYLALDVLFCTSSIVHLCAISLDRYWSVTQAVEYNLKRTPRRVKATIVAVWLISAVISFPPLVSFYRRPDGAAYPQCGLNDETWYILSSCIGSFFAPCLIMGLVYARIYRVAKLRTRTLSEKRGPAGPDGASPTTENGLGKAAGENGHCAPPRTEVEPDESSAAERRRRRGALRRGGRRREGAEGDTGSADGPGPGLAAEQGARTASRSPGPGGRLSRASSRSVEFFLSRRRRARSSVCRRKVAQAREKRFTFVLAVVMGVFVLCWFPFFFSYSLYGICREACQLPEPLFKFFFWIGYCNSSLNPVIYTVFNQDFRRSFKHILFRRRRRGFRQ

Sequence of Adrenergic receptor alpha-2 (Rattus norvegicus) (P19328 whole entry, looked up, one chain of several): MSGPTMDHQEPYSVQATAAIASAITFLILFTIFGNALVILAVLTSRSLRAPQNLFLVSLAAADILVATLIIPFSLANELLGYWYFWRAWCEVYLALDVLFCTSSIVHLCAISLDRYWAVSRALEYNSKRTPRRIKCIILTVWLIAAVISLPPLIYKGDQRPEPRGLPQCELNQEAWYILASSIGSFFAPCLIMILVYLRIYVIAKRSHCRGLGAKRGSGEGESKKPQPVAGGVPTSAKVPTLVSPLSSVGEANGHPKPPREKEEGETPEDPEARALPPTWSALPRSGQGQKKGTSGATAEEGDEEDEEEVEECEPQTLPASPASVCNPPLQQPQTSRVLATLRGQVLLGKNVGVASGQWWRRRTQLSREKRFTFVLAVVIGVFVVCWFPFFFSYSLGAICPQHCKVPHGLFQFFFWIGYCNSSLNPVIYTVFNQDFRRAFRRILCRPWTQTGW
Sequence of Adrenergic receptor alpha-2 (Rattus norvegicus) (P22909 whole entry, looked up, one chain of several): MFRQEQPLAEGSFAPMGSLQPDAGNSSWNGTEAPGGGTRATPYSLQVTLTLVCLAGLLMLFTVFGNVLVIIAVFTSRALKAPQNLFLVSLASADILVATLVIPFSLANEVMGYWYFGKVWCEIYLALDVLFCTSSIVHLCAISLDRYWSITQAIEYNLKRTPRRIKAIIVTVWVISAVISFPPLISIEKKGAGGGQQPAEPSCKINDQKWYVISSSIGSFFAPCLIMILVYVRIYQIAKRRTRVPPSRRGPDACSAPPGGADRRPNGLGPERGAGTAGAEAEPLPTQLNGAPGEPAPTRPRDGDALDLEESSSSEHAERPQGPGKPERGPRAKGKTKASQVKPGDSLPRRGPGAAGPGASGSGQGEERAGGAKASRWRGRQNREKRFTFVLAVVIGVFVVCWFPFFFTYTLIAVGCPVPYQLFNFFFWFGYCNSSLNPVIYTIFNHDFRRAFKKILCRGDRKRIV

Structure (SMILES)	ED50 (Rattus norvegicus [1]) [mg/kg]	Inhibition (Mus musculus [2]) [%]	other results
Cc1cc(Cc2c[nH]cn2)c(C)s1.O=C(O)/C=C/C(=O)O	0.9	100	
CC(c1c[nH]cn1)c1sccc1Br (stereo not given)	0.97		Activity (Rattus norvegicus [3]): 23%
CC(c1c[nH]cn1)c1cscc1Br (stereo not given)			Activity (Rattus norvegicus [4]): 20%
Cc1csc(C(C)c2c[nH]cn2)c1C (stereo not given)			IA (Rattus norvegicus [5]): inactive
Clc1cc(Cc2c[nH]cn2)c(Cl)s1.O=C(O)/C=C/C(=O)O	3.2	100	
Cl.c1ccc2sc(Cc3c[nH]cn3)cc2c1		20	
CCC(c1c[nH]cn1)c1cscc1C.O=C(O)/C=C/C(=O)O (stereo not given)	2.6	100	
Cc1cscc1Cc1c[nH]cn1.O=C(O)/C=C/C(=O)O	0.35	100	Activity (Rattus norvegicus [6]): 34%
Cc1ccsc1Cc1c[nH]cn1.Cl	0.87		Activity (Rattus norvegicus [4]): 22%; inhibition in vivo at 30 mg/kg (Mus musculus [7]): 100%
Cc1ccsc1C1(c2c[nH]cn2)CC1.O=C(O)/C=C/C(=O)O		40	
Brc1csc(Cc2c[nH]cn2)c1Br.Cl	7.1	93	
Cc1sccc1Cc1c[nH]cn1.O=C(O)/C=C/C(=O)O	0.89	100	
CC(c1c[nH]cn1)c1scc(Br)c1Br.O=C(O)/C=C/C(=O)O (stereo not given)		80	
Brc1sccc1Cc1c[nH]cn1.O=C(O)/C=C/C(=O)O		100	ED50 [8]: 1.1 mg/kg
Brc1csc(Cc2c[nH]cn2)c1.Cl	5.2	80	Ki [9]: 1.4 nM
CCc1cscc1Cc1c[nH]cn1.O=C(O)/C=C/C(=O)O	0.32	100	Activity (Rattus norvegicus [6]): 48%
Cc1csc(Cc2c[nH]cn2)c1C.Cl	4.7		inhibition in vivo at 30 mg/kg (Mus musculus [7]): 100%
O=C(O)/C=C/C(=O)O.c1nc(Cc2ccsc2)c[nH]1	0.97	100	
c1csc(Cc2c[nH]cn2)c1			inhibition in vivo at 30 mg/kg (Mus musculus [7]): 60%
Brc1ccsc1Cc1c[nH]cn1.Cl	2		inhibition in vivo at 30 mg/kg (Mus musculus [7]): 100%

Structure (SMILES)	ED50 (Rattus norvegicus [1]) [mg/kg]	Inhibition (Mus musculus [2]) [%]	other results
Cc1csc(C)c1Cc1c[nH]cn1.O=C(O)/C=C/C(=O)O		100	
Cc1ccsc1C(C)c1c[nH]cn1 (single isomer, unassigned; (+))	1.18		Activity (Rattus norvegicus [4]): 24%
COC(c1c[nH]cn1)c1sccc1Br.O=C(O)/C=C/C(=O)O (stereo not given)		53	
Cc1cccc([C@H](C)c2c[nH]cn2)c1C [DEXMEDETOMIDINE]	0.12		
CC(c1c[nH]cn1)c1cscc1Br.O=C(O)/C=C/C(=O)O (stereo not given)	0.31	100	
CCc1cscc1C(C)c1c[nH]cn1.O=C(O)/C=C/C(=O)O (stereo not given)	0.48	100	Activity (Rattus norvegicus [6]): 32%
COC(c1c[nH]cn1)c1cscc1Br.O=C(O)/C=C/C(=O)O (stereo not given)	3.6	100	
CCc1cc(Cc2c[nH]cn2)c(CC)s1.O=C(O)/C=C/C(=O)O	0.31	100	
CC(c1c[nH]cn1)c1sccc1Br.Cl (stereo not given)	0.97	100	
Cc1ccsc1C(C)c1c[nH]cn1.Cl (stereo not given)	2.2	100	
CC(C)c1cc(Cc2c[nH]cn2)c(C(C)C)s1.O=C(O)/C=C/C(=O)O		40	
CCc1sccc1Cc1c[nH]cn1.O=C(O)/C=C/C(=O)O	0.27	100	Activity (Rattus norvegicus [6]): 28%
Cc1cscc1C(C)c1c[nH]cn1.O=C(O)/C=C/C(=O)O (stereo not given)	0.27	100	
Brc1cscc1Cc1c[nH]cn1.O=C(O)/C=C/C(=O)O	0.38	100	Activity (Rattus norvegicus [6]): 11%
Cc1sccc1C(C)c1c[nH]cn1.O=C(O)/C=C/C(=O)O (stereo not given)	1.6	100	
O=C(O)/C=C/C(=O)O.c1ccc2c(Cc3c[nH]cn3)csc2c1	0.44	0.441	
CCC(c1c[nH]cn1)c1sccc1C.O=C(O)/C=C/C(=O)O (stereo not given)		100	IA (Rattus norvegicus [5]): inactive
COC(c1c[nH]cn1)c1cscc1C.O=C(O)/C=C/C(=O)O (stereo not given)	4.4	100	
Cc1ccc(Cc2c[nH]cn2)s1			inhibition in vivo at 30 mg/kg (Mus musculus [7]): 33%
Cl.c1nc(Cc2cc3c(s2)CCCC3)c[nH]1		7	

— ChEMBL document CHEMBL1134368, “Alpha(2) adrenoceptor agonists as potential analgesic agents. 3. Imidazolylmethylthiophenes” (J Med Chem, 2001)
